{
  "source": "ChEMBL document CHEMBL4680175",
  "about": "“Sulfonamide-based ring-fused analogues for CAN508 as novel carbonic anhydrase inhibitors endowed with antitumor activity: Design, synthesis, and in vitro biological evaluation” (Eur J Med Chem, 2020)",
  "key": {"Carbonic anhydrase 1": {"molecular_target": "Carbonic anhydrase 1 (Homo sapiens, UniProt P00915)", "sequence (P00915 whole entry)": "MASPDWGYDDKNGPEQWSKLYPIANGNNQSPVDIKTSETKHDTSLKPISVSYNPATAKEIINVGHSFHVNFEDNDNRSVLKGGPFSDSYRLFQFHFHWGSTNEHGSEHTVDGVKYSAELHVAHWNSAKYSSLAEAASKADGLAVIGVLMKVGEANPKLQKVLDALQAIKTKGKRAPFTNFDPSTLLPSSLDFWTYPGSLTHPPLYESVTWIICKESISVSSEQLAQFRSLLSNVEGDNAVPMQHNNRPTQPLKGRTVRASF", "assay": "Inhibition of recombinant human carbonic anhydrase 1 preincubated with enzyme for 15 mins by phenol red dye based stopped flow CO2 hydrase assay"}, "Carbonic anhydrase 2": {"molecular_target": "Carbonic anhydrase 2 (Homo sapiens, UniProt P00918)", "assay": "Inhibition of recombinant human carbonic anhydrase 2 preincubated with enzyme for 15 mins by phenol red dye based stopped flow CO2 hydrase assay"}, "Carbonic anhydrase 9": {"molecular_target": "Carbonic anhydrase 9 (Homo sapiens, UniProt Q16790)", "assay": "Inhibition of recombinant human carbonic anhydrase 9 preincubated with enzyme for 15 mins by phenol red dye based stopped flow CO2 hydrase assay"}, "Carbonic anhydrase 12": {"molecular_target": "Carbonic anhydrase 12 (Homo sapiens, UniProt O43570)", "sequence (O43570 whole entry)": "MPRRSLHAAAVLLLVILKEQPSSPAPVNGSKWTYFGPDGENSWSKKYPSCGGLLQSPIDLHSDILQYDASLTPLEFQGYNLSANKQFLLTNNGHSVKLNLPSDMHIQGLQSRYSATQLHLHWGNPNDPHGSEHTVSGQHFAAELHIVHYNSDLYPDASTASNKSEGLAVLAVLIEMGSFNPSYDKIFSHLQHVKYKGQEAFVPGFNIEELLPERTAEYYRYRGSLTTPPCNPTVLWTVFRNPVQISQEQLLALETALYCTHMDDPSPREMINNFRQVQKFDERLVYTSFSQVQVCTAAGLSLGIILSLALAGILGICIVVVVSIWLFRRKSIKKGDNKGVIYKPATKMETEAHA", "assay": "Inhibition of recombinant human carbonic anhydrase 12 preincubated with enzyme for 15 mins by phenol red dye based stopped flow CO2 hydrase assay"}, "[1]": {"molecular_target": "Cyclin-dependent kinase 2/cyclin E1 (Homo sapiens, UniProt P24941)", "assay": "Inhibition of CDK2/cyclin E (unknown origin) expressed in baculovirus infected Sf21 insect cells using histone H1 as substrate in presence of [gamma33P]ATP"}, "CDK9/cyclin T1": {"molecular_target": "CDK9/cyclin T1 (Homo sapiens, UniProt P50750)", "sequence (O60563 whole entry, the tested form may be a part)": "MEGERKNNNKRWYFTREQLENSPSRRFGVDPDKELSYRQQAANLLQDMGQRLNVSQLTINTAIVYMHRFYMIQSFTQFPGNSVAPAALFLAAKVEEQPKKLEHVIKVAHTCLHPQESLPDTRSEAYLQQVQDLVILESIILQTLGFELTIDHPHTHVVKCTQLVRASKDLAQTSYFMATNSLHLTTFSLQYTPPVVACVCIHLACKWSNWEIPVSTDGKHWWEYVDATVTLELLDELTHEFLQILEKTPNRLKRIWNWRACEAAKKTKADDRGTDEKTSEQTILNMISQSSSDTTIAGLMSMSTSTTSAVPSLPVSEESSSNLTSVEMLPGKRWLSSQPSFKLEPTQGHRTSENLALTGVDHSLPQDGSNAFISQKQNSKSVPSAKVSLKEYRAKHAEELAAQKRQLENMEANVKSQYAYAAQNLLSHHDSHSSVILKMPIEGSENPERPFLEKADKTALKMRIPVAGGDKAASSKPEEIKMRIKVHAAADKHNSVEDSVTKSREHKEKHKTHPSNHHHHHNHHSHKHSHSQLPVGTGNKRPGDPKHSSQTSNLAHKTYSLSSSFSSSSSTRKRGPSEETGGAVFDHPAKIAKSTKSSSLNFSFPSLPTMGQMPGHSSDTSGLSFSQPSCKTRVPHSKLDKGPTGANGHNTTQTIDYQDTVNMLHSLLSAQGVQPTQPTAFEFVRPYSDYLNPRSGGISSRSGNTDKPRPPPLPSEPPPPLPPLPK", "sequence (P50750 whole entry, the tested form may be a part)": "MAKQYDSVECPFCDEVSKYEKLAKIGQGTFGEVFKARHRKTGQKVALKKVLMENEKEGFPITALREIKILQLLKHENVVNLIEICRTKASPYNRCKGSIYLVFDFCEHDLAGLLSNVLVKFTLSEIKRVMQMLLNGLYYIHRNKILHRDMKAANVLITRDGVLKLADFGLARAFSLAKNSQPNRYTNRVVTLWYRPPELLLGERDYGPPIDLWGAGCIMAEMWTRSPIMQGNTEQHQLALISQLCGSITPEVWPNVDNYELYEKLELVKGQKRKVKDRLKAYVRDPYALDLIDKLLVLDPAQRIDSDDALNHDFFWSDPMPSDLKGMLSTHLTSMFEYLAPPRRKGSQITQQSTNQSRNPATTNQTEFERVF", "assay": "Inhibition of human full-length N-terminal GST/His6-tagged CDK9 (1 to 372 residues)/His6-tagged Cyclin-T1 (1 to 726 residues) expressed in sf9 cells using (YSPTSPS)2KK peptide as substrate in presence of [gamma33P]ATP"}, "SR": {"test_system": "SR", "assay": "Antitumor activity against human SR cells assessed as cell growth inhibition at 10 uM incubated for 48 hrs by sulforhodamine B assay", "assay_type": "functional", "conditions": "read-out: GI", "outline": "(§1)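 NCI one-dose screen: 57-cell-line panel exposed at 10 μM for 48 h, Drug Evaluation Branch protocol. Growth and viability read by sulforhodamine B; data given as percent growth inhibition from the mean-graph of percent growth of treated cells.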"}, "NCI-H322M": {"test_system": "NCI-H322M", "assay": "Antitumor activity against human NCI-H322M cells assessed as cell growth inhibition at 10 uM incubated for 48 hrs by sulforhodamine B assay", "assay_type": "functional", "conditions": "read-out: GI", "outline": "(§2)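 NCI Drug Evaluation Branch protocol: primary single-dose screen at 10 μM across a 57-line human cancer panel. Drug exposure is 48 h. Cell growth and viability are read by sulforhodamine B assay. Data are given as a mean graph of percent growth of treated cells and reported as percentage growth inhibition (GI%).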"}, "NCI-H460": {"test_system": "NCI-H460", "assay": "Antitumor activity against human NCI-H460 cells assessed as cell growth inhibition at 10 uM incubated for 48 hrs by sulforhodamine B assay", "assay_type": "functional", "conditions": "read-out: GI", "outline": "as §2"}, "NCI-H522": {"test_system": "NCI-H522", "assay": "Antitumor activity against human NCI-H522 cells assessed as cell growth inhibition at 10 uM incubated for 48 hrs by sulforhodamine B assay", "assay_type": "functional", "conditions": "read-out: GI", "outline": "as §2"}, "SNB-75": {"test_system": "SNB-75", "assay": "Antitumor activity against human SNB-75 cells assessed as cell growth inhibition at 10 uM incubated for 48 hrs by sulforhodamine B assay", "assay_type": "functional", "conditions": "read-out: GI", "outline": "as §1"}, "LOX IMVI": {"test_system": "LOX IMVI", "assay": "Antitumor activity against human LOX IMVI cells assessed as cell growth inhibition at 10 uM incubated for 48 hrs by sulforhodamine B assay", "assay_type": "functional", "conditions": "read-out: GI", "outline": "as §2"}, "M14": {"test_system": "M14", "assay": "Antitumor activity against human M14 cells assessed as cell growth inhibition at 10 uM incubated for 48 hrs by sulforhodamine B assay", "assay_type": "functional", "conditions": "read-out: GI", "outline": "as §2"}, "CAKI-1": {"test_system": "CAKI-1", "assay": "Antitumor activity against human CAKI-1 cells assessed as cell growth inhibition at 10 uM incubated for 48 hrs by sulforhodamine B assay", "assay_type": "functional", "conditions": "read-out: GI", "outline": "as §2"}, "IGROV-1": {"test_system": "IGROV-1", "assay": "Antitumor activity against human IGROV1 cells assessed as cell growth inhibition at 10 uM incubated for 48 hrs by sulforhodamine B assay", "assay_type": "functional", "conditions": "read-out: GI", "outline": "as §2"}, "SK-OV-3": {"test_system": "SK-OV-3", "assay": "Antitumor activity against human SK-OV-3 cells assessed as cell growth inhibition at 10 uM incubated for 48 hrs by sulforhodamine B assay", "assay_type": "functional", "conditions": "read-out: GI", "outline": "as §2"}, "786-0": {"test_system": "786-0", "assay": "Antitumor activity against human 786-0 cells assessed as cell growth inhibition at 10 uM incubated for 48 hrs by sulforhodamine B assay", "assay_type": "functional", "conditions": "read-out: GI", "outline": "as §2"}, "A498": {"test_system": "A498", "assay": "Antitumor activity against human A498 cells assessed as cell growth inhibition at 10 uM incubated for 48 hrs by sulforhodamine B assay", "assay_type": "functional", "conditions": "read-out: GI", "outline": "as §2"}, "ACHN": {"test_system": "ACHN", "assay": "Antitumor activity against human ACHN cells assessed as cell growth inhibition at 10 uM incubated for 48 hrs by sulforhodamine B assay", "assay_type": "functional", "conditions": "read-out: GI", "outline": "as §2"}, "UO-31": {"test_system": "UO-31", "assay": "Antitumor activity against human UO-31 cells assessed as cell growth inhibition at 10 uM incubated for 48 hrs by sulforhodamine B assay", "assay_type": "functional", "conditions": "read-out: GI", "outline": "as §1"}, "RXF 393": {"test_system": "RXF 393", "assay": "Antitumor activity against human RXF 393 cells assessed as cell growth inhibition at 10 uM incubated for 48 hrs by sulforhodamine B assay", "assay_type": "functional", "conditions": "read-out: GI", "outline": "as §2"}, "TK-10": {"test_system": "TK-10", "assay": "Antitumor activity against human TK-10 cells assessed as cell growth inhibition at 10 uM incubated for 48 hrs by sulforhodamine B assay", "assay_type": "functional", "conditions": "read-out: GI", "outline": "as §1"}, "Hs-578T": {"test_system": "Hs-578T", "assay": "Antitumor activity against human HS 578T cells assessed as cell growth inhibition at 10 uM incubated for 48 hrs by sulforhodamine B assay", "assay_type": "functional", "conditions": "read-out: GI", "outline": "as §2"}, "BT-549": {"test_system": "BT-549", "assay": "Antitumor activity against human BT-549 cells assessed as cell growth inhibition at 10 uM incubated for 48 hrs by sulforhodamine B assay", "assay_type": "functional", "conditions": "read-out: GI", "outline": "as §2"}, "NCI/ADR-RES": {"test_system": "NCI/ADR-RES", "assay": "Antitumor activity against human NCI/ADR-RES cells assessed as cell growth inhibition at 10 uM incubated for 48 hrs by sulforhodamine B assay", "assay_type": "functional, cell-based", "outline": "as §2"}},
  "note": "Activity calls are given as the source filed them. The calls are words filed in the database; no cut-off is given here.",
  "data": [
    {"smiles": "Nc1nn2c(-c3cccs3)ccnc2c1/N=N/c1ccc(S(N)(=O)=O)cc1", "values": [
      {"measurement": "Ki", "setting": "Carbonic anhydrase 1", "result": 1150, "unit": "nM"},
      {"measurement": "Ki", "setting": "Carbonic anhydrase 2", "result": 7.1, "unit": "nM"},
      {"measurement": "Ki", "setting": "Carbonic anhydrase 9", "result": 40.1, "unit": "nM"},
      {"measurement": "Ki", "setting": "Carbonic anhydrase 12", "result": 59, "unit": "nM"},
      {"measurement": "IC50", "setting": "[1]", "result": "> 12500", "unit": "nM"},
      {"measurement": "IC50", "setting": "CDK9/cyclin T1", "result": "> 12500", "unit": "nM"}
    ]},
    {"smiles": "Nc1nn2cc(-c3ccc(Cl)cc3)[nH]c2c1/N=N/c1ccc(S(N)(=O)=O)cc1", "values": [
      {"measurement": "Ki", "setting": "Carbonic anhydrase 1", "result": 651, "unit": "nM"},
      {"measurement": "Ki", "setting": "Carbonic anhydrase 2", "result": 22.1, "unit": "nM"},
      {"measurement": "Ki", "setting": "Carbonic anhydrase 9", "result": 16.6, "unit": "nM"},
      {"measurement": "Ki", "setting": "Carbonic anhydrase 12", "result": 36.5, "unit": "nM"},
      {"measurement": "IC50", "setting": "[1]", "result": "> 12500", "unit": "nM"},
      {"measurement": "IC50", "setting": "CDK9/cyclin T1", "result": "> 12500", "unit": "nM"},
      {"measurement": "inhibition of growth at 10 µM", "setting": "SR", "result": 28, "unit": "%"},
      {"measurement": "inhibition of growth at 10 µM", "setting": "NCI-H322M", "result": 25, "unit": "%"},
      {"measurement": "inhibition of growth at 10 µM", "setting": "NCI-H460", "result": 25, "unit": "%"},
      {"measurement": "inhibition of growth at 10 µM", "setting": "NCI-H522", "result": 30, "unit": "%"},
      {"measurement": "inhibition of growth at 10 µM", "setting": "SNB-75", "result": 23, "unit": "%"},
      {"measurement": "inhibition of growth at 10 µM", "setting": "LOX IMVI", "result": 21, "unit": "%"},
      {"measurement": "inhibition of growth at 10 µM", "setting": "M14", "result": 21, "unit": "%"},
      {"measurement": "inhibition of growth at 10 µM", "setting": "CAKI-1", "result": 35, "unit": "%"},
      {"measurement": "inhibition of growth at 10 µM", "setting": "IGROV-1", "result": 21, "unit": "%"},
      {"measurement": "inhibition of growth at 10 µM", "setting": "SK-OV-3", "result": 21, "unit": "%"},
      {"measurement": "inhibition of growth at 10 µM", "setting": "786-0", "result": 28, "unit": "%"},
      {"measurement": "inhibition of growth at 10 µM", "setting": "A498", "result": 65, "unit": "%"},
      {"measurement": "inhibition of growth at 10 µM", "setting": "ACHN", "result": 29, "unit": "%"},
      {"measurement": "inhibition of growth at 10 µM", "setting": "UO-31", "result": 22, "unit": "%"},
      {"measurement": "inhibition of growth at 10 µM", "setting": "RXF 393", "result": 29, "unit": "%"},
      {"measurement": "inhibition of growth at 10 µM", "setting": "TK-10", "result": 27, "unit": "%"},
      {"measurement": "inhibition of growth at 10 µM", "setting": "Hs-578T", "result": 21, "unit": "%"},
      {"measurement": "inhibition of growth at 10 µM", "setting": "BT-549", "result": 34, "unit": "%"},
      {"measurement": "Activity", "setting": "NCI/ADR-RES", "result": "inactive"}
    ]},
    {"smiles": "Cc1ccc(-c2ccnc3c(/N=N/c4ccc(S(N)(=O)=O)cc4)c(N)nn23)cc1", "values": [
      {"measurement": "Ki", "setting": "Carbonic anhydrase 1", "result": 1330, "unit": "nM"},
      {"measurement": "Ki", "setting": "Carbonic anhydrase 2", "result": 6.2, "unit": "nM"},
      {"measurement": "Ki", "setting": "Carbonic anhydrase 9", "result": 45.7, "unit": "nM"},
      {"measurement": "Ki", "setting": "Carbonic anhydrase 12", "result": 60.7, "unit": "nM"},
      {"measurement": "IC50", "setting": "[1]", "result": "> 12500", "unit": "nM"},
      {"measurement": "IC50", "setting": "CDK9/cyclin T1", "result": "> 12500", "unit": "nM"}
    ]}
  ]
}
